Shown are actives, neighbours in structure and some others; about 2.3% of the full set was active somewhere.
TRPC6 activator: activators of mouse TRPC6 channel; HEK293-TRPC6 membrane potential dye fluorescence; active compounds read high; Q61143; AID 2550; B-score at 10 µM; 0.13% of 310,000 active;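 active = B-score of the integrated fluorescence ratio above library mean plus 3 SD, and starting fluorescence ratio within library mean plus 5 SD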;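 also: higher score means more depolarization so channel activation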
TRPC4 block: inhibitors of mouse TRPC4 channel; HEK293 TRPC4beta/mu-opioid, DAMGO-evoked Fluo4 calcium flux; active compounds read low; B-score at 10 µM; 0.39% of 300,000 active; AID 2247;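 active = B-score over 3 SD under the library average, no early fluorescence shift, positive overall ratio signal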
Target sequence (Q9QUQ5 whole entry, looked up): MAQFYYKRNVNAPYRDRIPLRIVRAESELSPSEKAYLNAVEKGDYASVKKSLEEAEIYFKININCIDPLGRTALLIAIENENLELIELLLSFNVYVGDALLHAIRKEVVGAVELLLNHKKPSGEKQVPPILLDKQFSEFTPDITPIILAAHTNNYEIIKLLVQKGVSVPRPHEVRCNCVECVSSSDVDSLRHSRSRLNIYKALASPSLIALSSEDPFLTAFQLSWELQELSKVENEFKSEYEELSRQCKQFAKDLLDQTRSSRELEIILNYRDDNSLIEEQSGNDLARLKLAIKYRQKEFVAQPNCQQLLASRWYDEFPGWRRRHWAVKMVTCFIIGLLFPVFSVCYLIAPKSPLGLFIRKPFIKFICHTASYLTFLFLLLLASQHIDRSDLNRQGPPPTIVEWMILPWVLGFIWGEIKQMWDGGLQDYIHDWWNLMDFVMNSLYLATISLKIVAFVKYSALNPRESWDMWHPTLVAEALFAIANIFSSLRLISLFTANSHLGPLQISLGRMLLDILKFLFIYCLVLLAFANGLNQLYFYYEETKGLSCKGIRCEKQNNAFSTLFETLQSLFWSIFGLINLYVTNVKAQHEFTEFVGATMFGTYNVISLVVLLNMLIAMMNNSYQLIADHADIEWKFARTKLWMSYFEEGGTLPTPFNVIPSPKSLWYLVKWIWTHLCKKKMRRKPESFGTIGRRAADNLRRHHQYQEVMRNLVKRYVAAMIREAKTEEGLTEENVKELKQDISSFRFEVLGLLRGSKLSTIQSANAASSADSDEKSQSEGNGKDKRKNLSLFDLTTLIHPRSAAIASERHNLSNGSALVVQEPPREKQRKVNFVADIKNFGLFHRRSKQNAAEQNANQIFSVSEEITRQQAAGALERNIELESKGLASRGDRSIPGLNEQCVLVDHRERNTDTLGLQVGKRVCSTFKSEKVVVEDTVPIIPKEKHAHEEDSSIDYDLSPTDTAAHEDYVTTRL
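System: stable TRPC4beta/mu-opioid receptor HEK293 cells; Dosing: single-point compound dosing; Measured by: Fluo4 Ca2+ flux fluorescence; Read-out basis: per-well B score of integrated baseline-normalized Fluo4 ratio.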
TRPC6 inhibitor: mouse TRPC6 channel inhibition | Q61143 | HEK293-TRPC6, membrane potential dye, ACh-evoked depolarization; active compounds read low | B-score at 10 µM | 1.1% of 310,000 active;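 active = B-score under library mean minus 3 SD, initial fluorescence not abnormally high, positive integrated signal ratio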;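 also: B-score derived from integrated fluorescence ratio over the kinetic read; more negative B-score means stronger inhibition of depolarization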
TRPC4 potent: TRPC4 (mouse) allosteric potentiation | HEK293 TRPC4beta/mu-opioid, DAMGO EC20, Fluo-4 Ca2+ flux; active compounds read high | B-score at 10 µM | 0.42% of 310,000 active | AID 2227;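 active = B-score of calcium response area above 5 SD of library B-scores, with initial fluorescence ratio within 5 SD of library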
TRPC4 act: opens the mouse TRPC4 cation channel; B-score at 10 µM; 0.49% of 310,000 active; HEK293 TRPC4beta/mu-opioid, Fluo4 calcium fluorescence; active compounds read high; Q9QUQ5; AID 2237;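 active = B-score above 5 SD of library B-scores, and initial fluorescence ratio not above library mean plus 5 SD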;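 also: positive B-score marks a calcium rise read as TRPC4 activation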
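Test system: HEK293 cells stably co-expressing mouse TRPC4beta and mu-opioid receptor | Schedule: Fluo4 dye loading 45 min at room temperature, 110 s recording | Measured by: Kinetic Fluo4 calcium fluorescence, 5 s baseline at 1 Hz | Evaluation: B score of integrated ratio | Controls: Buffer (low) and maximal DAMGO (high)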
TRPC4 sel inh 2: second check of whether TRPC6 inhibitors also affect mouse TRPC4; shares compounds with TRPC6 inhibitor; inhibition, % at 10 µM; HEK293 TRPC4/MOR, membrane potential dye fluorescence; channel activated by saturating DAMGO dose; 42% of 920 active;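 active = compounds whose fluorescence signal differed from control wells by over 3 SD, either direction, in both duplicate plates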
TRPC4 spec: selectivity of TRPC6 inhibitors: effect on mouse TRPC4 | AID 2777 | HEK293 TRPC4/mu-opioid, membrane potential fluorescence | activity change, negative = inhibition, % at 10 µM | shares compounds with TRPC6 inhibitor | 61% of 920 active;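 active = rise or fall in signal beyond 3 SD of buffer-only wells in both replicate plates, either sign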;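 also: integrated kinetic ratio of fluorescence range over baseline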
HEK293 MPD ctr 2-1: second counter-screen for TRPC6 inhibitors: parental HEK293 cells. shares compounds with TRPC6 inhibitor. parental HEK293 membrane potential dye fluorescence; maximal acetylcholine challenge after compound addition. signal change vs control, % at 10 µM. 31% of 920 active. AID 2779;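 active = membrane potential signal moving either way by over 3 SD of the maximum-effect control, in both duplicate plates, meaning non-specific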
HEK293 MPD ctr-1: counter-screen for TRPC6 inhibitors: effect in parental HEK293 cells. shares compounds with TRPC6 inhibitor. parental HEK293 membrane potential dye fluorescence. membrane potential signal change, % at 10 µM. 60% of 920 active;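 active = membrane potential signal shifting up or down by more than 3 SD of buffer-only wells, on both duplicate plates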
HEK293 MPD ctr-2: parental HEK293 nonspecific activity of TRPC6 modulators | 51% of 2,400 active | membrane potential dye fluorescence | membrane potential signal change, % at 10 µM | shares compounds with TRPC6 inhibitor;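 active = membrane potential signal moves up or down beyond 5 SD from buffer-only wells, on both duplicate plates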
HEK293 MPD ctr 2-2: second check of TRPC6 modulator effects in parental HEK293 cells; shares compounds with TRPC6 inhibitor; membrane potential dye fluorescence; after compound, maximal acetylcholine stimulation; inhibition, % at 10 µM; 14% of 2,400 active; AID 488926;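 active = membrane potential signal drops by more than 5 SD from the mean control signal, in both duplicate plates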
TRPC4/MOR mod: selectivity of TRPC6 modulators against mouse TRPC4; shares compounds with TRPC6 inhibitor; HEK293 TRPC4/mu-opioid, membrane potential fluorescence; percent change from control (negative = decrease, positive = increase), % at 10 µM; 69% of 2,400 active; AID 488927;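 active = membrane potential signal moved up or down beyond 5 SD of buffer control wells, in both duplicate plates, actives on both sides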
TRPC4 ctr inh 2: mouse TRPC4 off-target activity of TRPC6 modulators, second screen. shares compounds with TRPC6 inhibitor. HEK293 TRPC4/mu-opioid, membrane potential dye fluorescence; stimulated with maximal-effect DAMGO. inhibition, % at 10 µM. 55% of 2,400 active. AID 488928;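 active = drop in membrane potential signal beyond 5 SD of the control wells in both duplicate plates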;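 also: TRPC4 counter screen for TRPC6 hits run under conditions tuned for TRPC6 not TRPC4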
TRPC6 inh conf: mouse TRPC6 inhibitor confirmation; HEK293-TRPC6, membrane potential dye, ACh-evoked depolarization; shares compounds with TRPC6 inhibitor; 43% of 3,300 active; inhibition, % at 10 µM;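 active = fluorescence ratio falls more than 5 SD below the full-stimulation control mean, in both duplicate runs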;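 also: integrated fluorescence ratio of peak minus minimum over baseline after agonist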
TRPC6 act confirm: mouse TRPC6 activator confirmation. shares compounds with TRPC6 inhibitor. HEK293-TRPC6 membrane potential dye fluorescence, FDSS. activation, % at 10 µM. 11% of 2,800 active. AID 488961;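 active = ratio signal rise beyond 5 SD above unstimulated control wells' mean, seen in both duplicate runs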
Large screens that a line does not name were inactive (follow-up assays come after a bar, where shown).

O=C(c1cccc(S(=O)(=O)Nc2ccccc2F)c1)N1CCN(c2ccccc2F)CC1	TRPC6 inhibitor -6.5 | HEK293 MPD ctr-2 inactive | HEK293 MPD ctr 2-2 inactive | TRPC4/MOR mod inactive | TRPC4 ctr inh 2 inactive | TRPC6 inh conf 64%
CCN1CCN(c2ncnc3scc(-c4ccc(C)c(C)c4)c23)CC1	none
COc1ccc(/C=N/Nc2nc(-c3cccnc3)nc3ccccc23)c(OC)c1	none
O=c1[nH]c2ccc([N+](=O)[O-])cc2nc1/C=C(\O)c1ccccc1	none
C=CCN(C(=O)CC(NC(C)=O)c1ccccc1)c1nc(-c2ccc(S(C)(=O)=O)cc2)cs1 (centres undefined)	TRPC6 inhibitor -6.5 | HEK293 MPD ctr-2 inactive | HEK293 MPD ctr 2-2 inactive | TRPC4/MOR mod inactive | TRPC4 ctr inh 2 inactive | TRPC6 inh conf inactive | TRPC6 act confirm inactive
Cc1ccc(Cl)cc1N1CCN(C(=O)c2ccc(NS(=O)(=O)c3c(C)noc3C)cc2)CC1	TRPC6 inhibitor -6.2 | HEK293 MPD ctr-2 inactive | HEK293 MPD ctr 2-2 inactive | TRPC4/MOR mod inactive | TRPC4 ctr inh 2 inactive | TRPC6 inh conf 70%
CCN(CC)CCN(C(=O)Cn1nnc(-c2ccc(C)o2)n1)C(C(=O)NC(C)(C)C)c1cccs1 (centres undefined)	TRPC6 activator 18 | HEK293 MPD ctr-2 488% | HEK293 MPD ctr 2-2 inactive | TRPC4/MOR mod 112% | TRPC4 ctr inh 2 32% | TRPC6 inh conf inactive | TRPC6 act confirm 242%
CC1=Nc2ccccc2/C1=C/c1nc(-c2ccc(C)s2)oc1O	none
Cc1cc(OCC(=O)NCCc2c[nH]c3ccccc23)c2c(C)cc(=O)oc2c1	none
Brc1ccc(CNc2ccc3ncccc3c2)cc1	none
COc1ccccc1CC(=O)NC1CCCCCC1	none
O=C(C1=NN(c2ccccc2)C(=O)CC1)N1CCc2ccccc2C1	none
Cc1cc(N(CCO)CCO)ccc1N=Nc1cc(F)ccc1F	TRPC6 inhibitor -7 | TRPC4 sel inh 2 62% | TRPC4 spec -22% | HEK293 MPD ctr 2-1 inactive | HEK293 MPD ctr-1 -454% | TRPC6 inh conf 63% | TRPC6 act confirm inactive
Cc1ccccc1NC(=S)NCc1ccccc1	none
CCNC(=O)CN(c1ccc(F)cc1)S(=O)(=O)c1ccc2c(c1)OCCO2	none
Cc1c(NS(=O)(=O)c2ccc(NCCN3CCOCC3)c([N+](=O)[O-])c2)c(=O)n(-c2ccccc2)n1C	none
O=C(CSc1nnc(NC(=O)c2c(F)cccc2Cl)s1)Nc1ccccc1F	none
O=C(Nc1cccc2ncccc12)c1cccc(F)c1	none
O=C(O)c1ccc(NC2=Nc3cccc4cccc2c34)cc1	none
COc1ccc2cc(C(=O)/C=C/c3cc(OC)c(O)c(OC)c3)ccc2c1	none
CCOC(=O)c1cnc2c(cnn2C)c1NCCCn1ccnc1	TRPC6 inhibitor -7.5 | HEK293 MPD ctr-2 -352% | HEK293 MPD ctr 2-2 115% | TRPC4/MOR mod -52% | TRPC4 ctr inh 2 68% | TRPC6 inh conf 73% | TRPC6 act confirm inactive
CC(C)OCCCNS(=O)(=O)c1ccc2c(c1)oc(=O)n2C	none
CCOC(=O)c1c(C)[nH]c(C)c1S(=O)(=O)NCCN1CCN(c2ccccc2F)CC1	none
Brc1cccc(-c2nc3cccnc3nc2-c2cccc(Br)c2)c1	none
CC(C)(c1ccccc1)c1ccc(OCCCN2CCNCC2)cc1	TRPC6 inhibitor -6.85 | TRPC4 sel inh 2 34.0% | TRPC4 spec inactive | HEK293 MPD ctr 2-1 inactive | HEK293 MPD ctr-1 2.3% | TRPC6 inh conf inactive | TRPC6 act confirm inactive
COc1ccc(OC)c2sc(N(CCN(C)C)C(=O)c3cc(Cl)sc3Cl)nc12	TRPC6 inhibitor -5.5, TRPC4 act 102 | HEK293 MPD ctr-2 inactive | HEK293 MPD ctr 2-2 inactive | TRPC4/MOR mod -42% | TRPC4 ctr inh 2 80% | TRPC6 inh conf inactive | TRPC6 act confirm inactive
O=C(CN1CCCC1)Nc1ccc(-c2nc3cc(NC(=O)CN4CCCC4)ccc3o2)cc1	TRPC6 activator 12 | HEK293 MPD ctr-2 218% | HEK293 MPD ctr 2-2 inactive | TRPC4/MOR mod 28% | TRPC4 ctr inh 2 inactive | TRPC6 inh conf inactive | TRPC6 act confirm 76%
CCOc1cc(/C=C/c2cc(C(F)(F)F)[nH]c(=O)n2)ccc1O	none
CC(C)NC(=S)N1CCN(c2ncccn2)CC1	TRPC6 inhibitor -5.4 | HEK293 MPD ctr-2 inactive | HEK293 MPD ctr 2-2 inactive | TRPC4/MOR mod 17% | TRPC4 ctr inh 2 inactive | TRPC6 inh conf inactive | TRPC6 act confirm inactive
CN(C)CCCN(C(=O)c1ccc(C(=O)c2ccccc2)cc1)c1nc2cc3c(cc2s1)OCO3	none
Cc1[nH]nc(-c2ccc(O)cc2O)c1-c1ccc(Cl)cc1	TRPC4 block -7, TRPC6 inhibitor -5.75 | HEK293 MPD ctr-2 -79.0% | HEK293 MPD ctr 2-2 inactive | TRPC4/MOR mod -22.5% | TRPC4 ctr inh 2 80.5% | TRPC6 inh conf inactive | TRPC6 act confirm inactive
S=c1[nH]nc(-c2ccccc2Cl)n1/N=C/C=C/c1ccco1	TRPC6 inhibitor -6 | HEK293 MPD ctr-2 inactive | HEK293 MPD ctr 2-2 inactive | TRPC4/MOR mod inactive | TRPC4 ctr inh 2 inactive | TRPC6 inh conf 44% | TRPC6 act confirm inactive

From PubChem
